Source: ChEMBL document CHEMBL3603769, “1,5-Disubstituted benzimidazoles that direct cardiomyocyte differentiation from mouse embryonic stem cells” (2015)

Test: Induction of cardiomyogenesis in mouse ESC transfected with alpha-MHC at 0.78 to 12.5 uM treated on day 2 to 4 followed by cell reseeding in normal growth media on day 6, 8 measured on day 10 by GFP reporter gene assay relative to vehicle-treated control
Format: functional, Embryonic stem cell
Procedure, shortened: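 mESCs stably carrying αMHC-promoter eGFP, expanded feeder-free with LIF on poly-D-lysine (5 passages), then seeded about 1000 cells/well on gelatin in growth media without LIF. From day 2, compound added in equal volume of media at 2× final (0.78–12.5 μM; 50 mM DMSO stocks). Cultures kept at 37 °C, 5% CO2, fixed in paraformaldehyde on day 9 or 10 and DAPI-stained. αMHC-eGFP fluorescence imaged automatically and expressed as fold-change over DMSO-treated cells.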

Compared with c1ccc(-n2cnc3cc(NCc4cccs4)ccc32)cc1, c1ccc(-n2cnc3cc(NCc4ccco4)ccc32)cc1 is higher in “fold change (FC)” value: 0.75 for the first, 2.2 for the second.

Going from Cc1nnc(Nc2ccc3c(c2)ncn3C)c2ccccc12 to Cc1nnc(Nc2ccc3c(c2)ncn3C2CC2)c2ccccc12, the “fold change (FC)” value falls from 1.6 to 0.9.

Compared with Nc1ccc2c(c1)ncn2-c1ccccc1, CC(=O)Nc1ccc2c(c1)ncn2-c1ccccc1 is lower in “fold change (FC)” value: 3 for the first, 1.2 for the second.

First: Cc1nnc(Nc2ccc3c(c2)nc(N)n3-c2ccccc2)c2ccccc12
Second: Cc1nnc(Nc2ccc3c(c2)nc(N(C)C)n3-c2ccccc2)c2ccccc12
The “fold change (FC)” value of the first is lower: 2.1 for the first, 3.7 for the second.

First: Cc1nnc(Nc2ccc3c(c2)ncn3-c2ccccc2)c2ccccc12
Second: Cc1nnc(Nc2ccc3c(c2)ncn3-c2ccccc2O)c2ccccc12
The “fold change (FC)” value of the first is higher: 9.6 for the first, 2.1 for the second.

Going from COc1ccccc1-n1cnc2cc(Nc3nnc(C)c4ccccc34)ccc21 to Cc1nnc(Nc2ccc3c(c2)ncn3-c2ccccc2C(C)C)c2ccccc12, the “fold change (FC)” value rises from 4.3 to 4.4.

First: COc1cccc(-n2cnc3cc(Nc4nnc(C)c5ccccc45)ccc32)c1
Second: COc1cccc(-n2cnc3cc(Nc4nnc(Cl)c5ccccc45)ccc32)c1
The “fold change (FC)” value of the first is higher: 18.6 for the first, 6.7 for the second.

Going from CCCc1ccc(-n2cnc3cc(Nc4nnc(C)c5ccccc45)ccc32)cc1 to COc1ccc(-n2cnc3cc(Nc4nnc(C)c5ccccc45)ccc32)cc1, the “fold change (FC)” value rises from 0.7 to 10.

Going from Cc1nnc(Nc2ccc3c(c2)ncn3-c2cccc(C(F)(F)F)c2)c2ccccc12 to Cc1nnc(Nc2ccc3c(c2)ncn3-c2ccc(C(F)(F)F)cc2)c2ccccc12, the “fold change (FC)” value rises from 0.5 to 1.6.

Going from Cc1nnc(Nc2ccc3c(c2)ncn3C2CCCCC2)c2ccccc12 to Cc1nnc(Nc2ccc3c(c2)ncn3C2CCOCC2)c2ccccc12, the “fold change (FC)” value falls from 3.3 to 1.6.

Going from Cc1nnc(Nc2ccc3c(c2)ncn3-c2ccccn2)c2ccccc12 to Cc1nnc(Nc2ccc3c(c2)nnn3-c2ccccc2)c2ccccc12, the “fold change (FC)” value rises from 2.2 to 3.1.

First: Cc1nnc(Nc2ccc3c(c2)ncn3C2CCN(C)CC2)c2ccccc12
Second: COc1ccccc1-n1cnc2cc(Nc3nnc(C)c4ccccc34)cnc21
The “fold change (FC)” value of the first is higher: 4.4 for the first, 2.5 for the second.

Compared with COc1cccc(-n2cnc3cc(Nc4nncc5ccccc45)ccc32)c1, COc1cccc(-n2cnc3cc(Nc4nnc(OC)c5ccccc45)ccc32)c1 is lower in “fold change (FC)” value: 13.7 for the first, 7.1 for the second.

Going from COc1cccc(-n2cnc3cc(Nc4nnc(Cc5ccccc5)c5ccccc45)ccc32)c1 to COc1cccc(-n2cnc3cc(Nc4nnc(-c5ccccc5)c5ccccc45)ccc32)c1, the “fold change (FC)” value falls from 2 to 1.

First: COc1cccc(-n2cnc3cc(NCCc4ccccc4)ccc32)c1
Second: COc1cccc(-n2cnc3cc(NCc4ccccc4OC)ccc32)c1
The “fold change (FC)” value of the first is lower: 1.4 for the first, 1.7 for the second.

First: Cn1cccc1CNc1ccc2c(c1)ncn2-c1ccccc1
Second: Clc1ncccc1CNc1ccc2c(c1)ncn2-c1ccccc1
The “fold change (FC)” value of the first is higher: 1.6 for the first, 1.4 for the second.

Compared with Brc1ccc(CNc2ccc3c(c2)ncn3-c2ccccc2)s1, FC(F)(F)c1ccc(CNc2ccc3c(c2)ncn3-c2ccccc2)cn1 is lower in “fold change (FC)” value: 3.1 for the first, 2.9 for the second.

Compared with c1ccc(-c2ccc(CNc3ccc4c(c3)ncn4-c3ccccc3)cn2)cc1, c1ccc(CN2CCC(CNc3ccc4c(c3)ncn4-c3ccccc3)CC2)cc1 is higher in “fold change (FC)” value: 3 for the first, 4.3 for the second.

Going from COc1cccc(-n2cnc3cc(NC(=O)c4ccccn4)ccc32)c1 to COc1cccc(Nc2ccc3c(c2)ncn3-c2ccccc2OC)c1, the “fold change (FC)” value rises from 1.7 to 3.8.

First: COc1ccccc1-n1cnc2cc(Nc3ccc4ccccc4c3)ccc21
Second: COc1ccccc1-n1cnc2cc(Nc3ccccc3)ccc21
The “fold change (FC)” value of the first is higher: 3.1 for the first, 0.7 for the second.

Compared with COc1ccccc1-n1cnc2cc(Nc3ncccn3)ccc21, COc1ccccc1-n1cnc2cc(Nc3ccccn3)ccc21 is higher in “fold change (FC)” value: 1.1 for the first, 1.5 for the second.

First: c1ccc(-n2cnc3cc(Nc4cnccn4)ccc32)cc1
Second: c1ccc(-n2cnc3cc(Nc4cccnc4)ccc32)cc1
The “fold change (FC)” value of the first is lower: 2.4 for the first, 7.8 for the second.

First: Cc1cccc(-n2cnc3cc(Nc4ccc(C)nn4)ccc32)c1
Second: Cc1nnc(Nc2ccc3c(ccn3-c3ccccc3)c2)c2ccccc12
The “fold change (FC)” value of the first is higher: 7.9 for the first, 2 for the second.

Test: Induction of cardiomyogenesis in mouse ESC transfected with alphaMHC-eGFP at 3 uM treated on day 2 to 4 followed by cell reseeding in normal growth media on day 6 and 8 measured on day 12 by alpha-Actinin Alexa568-based immunohistochemical analysis relative to vehicle-treated control
Format: functional, Embryonic stem cell
Procedure, shortened: (§1)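 αMHC-eGFP mESCs dosed at 3 or 6 μM on days 2 and 4, then fixed at day 10 or 12 in 4% paraformaldehyde for 40 min at room temperature. Cells were permeabilized and blocked 30 min in PBS with 10% horse serum and 0.2% Triton X-100. Staining used mouse anti-α-actinin (1:200, 60 min) then donkey anti-mouse Alexa568 (1:400, with DAPI, 60 min). Integrated Alexa568 intensity was reported relative to DMSO vehicle.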

With Cc1nnc(Nc2ccc3c(c2)ncn3-c2ccccc2)c2ccccc12 the “fold change (FC)” value was 10.

Test: Induction of cardiomyogenesis in mouse ESC transfected with alpha-MHC at 3 uM treated on day 2 to 4 followed by cell reseeding in normal growth media on day 6, 8 measured on day 12 by GFP reporter gene assay relative to vehicle-treated control
Format: functional, Embryonic stem cell
Procedure, shortened: (§2)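 αMHC-eGFP mESCs seeded in growth media without LIF, dosed at 3 or 6 μM on days 2 and 4, and fed growth media on days 6 and 8. Cultures were then fixed in 4% paraformaldehyde. Integrated intensity of αMHC-eGFP fluorescence was measured by automated imaging as fold increase over DMSO vehicle. nsRED autofluorescence was subtracted.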

With Cc1nnc(Nc2ccc3c(c2)ncn3-c2ccccc2)c2ccccc12 the “fold change (FC)” value was 10.

Test: Induction of cardiomyogenesis in mouse ESC transfected with alphaMHC-eGFP at 6 uM treated on day 2 to 4 followed by cell reseeding in normal growth media on day 6 and 8 measured on day 12 by alpha-Actinin Alexa568-based immunohistochemical analysis relative to vehicle-treated control
Format: functional, Embryonic stem cell
Procedure, shortened: as §1

With Cc1nnc(Nc2ccc3c(c2)ncn3-c2ccccc2)c2ccccc12 the “fold change (FC)” value was 20.

Test: Induction of cardiomyogenesis in mouse ESC transfected with alpha-MHC at 6 uM treated on day 2 to 4 followed by cell reseeding in normal growth media on day 6, 8 measured on day 12 by GFP reporter gene assay relative to vehicle-treated control
Format: functional, Embryonic stem cell
Procedure, shortened: as §2

For Cc1nnc(Nc2ccc3c(c2)ncn3-c2ccccc2)c2ccccc12, the “fold change (FC)” value was 20.
